The source made the active and inactive calls. The calls are words filed in the database; no cut-off is given here.
Legend:
[1] = target: T1, MAP/microtubule affinity-regulating kinase 3 (Homo sapiens, UniProt P27448); assay: Displacement of tracer K9 from NLuc fused MARK3 (unknown origin) expressed in HEK293 cells by NanoBRET assay; type: cell-based
Target sequence in this assay (P27448 whole entry, the tested form may be a part): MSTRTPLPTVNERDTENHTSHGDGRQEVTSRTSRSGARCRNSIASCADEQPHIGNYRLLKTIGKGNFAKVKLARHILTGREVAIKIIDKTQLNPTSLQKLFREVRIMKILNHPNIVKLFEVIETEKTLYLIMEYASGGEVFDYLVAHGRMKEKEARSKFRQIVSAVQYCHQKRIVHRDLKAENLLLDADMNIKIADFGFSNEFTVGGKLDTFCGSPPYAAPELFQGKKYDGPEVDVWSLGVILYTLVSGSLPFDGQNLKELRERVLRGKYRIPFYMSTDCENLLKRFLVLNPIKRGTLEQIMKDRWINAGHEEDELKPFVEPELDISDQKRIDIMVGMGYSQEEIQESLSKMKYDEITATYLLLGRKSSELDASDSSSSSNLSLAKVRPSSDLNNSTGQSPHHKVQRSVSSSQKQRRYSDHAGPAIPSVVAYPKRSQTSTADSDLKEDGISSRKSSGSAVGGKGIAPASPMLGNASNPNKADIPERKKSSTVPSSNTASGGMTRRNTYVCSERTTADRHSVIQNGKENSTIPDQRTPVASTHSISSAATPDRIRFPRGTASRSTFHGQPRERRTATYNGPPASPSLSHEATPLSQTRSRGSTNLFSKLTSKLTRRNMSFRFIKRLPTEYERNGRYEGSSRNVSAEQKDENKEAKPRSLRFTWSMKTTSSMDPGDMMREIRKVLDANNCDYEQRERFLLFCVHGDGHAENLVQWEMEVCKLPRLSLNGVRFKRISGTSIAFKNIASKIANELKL

[2] = target: T2, Macrophage colony-stimulating factor 1 receptor (Homo sapiens, UniProt P07333); assay: Inhibition of recombinant human FMS (538 to end residues) using KKKSPGEYVNIEFG as substrate measured after 40 mins in presence of [gamma33P]ATP by radiometric scintillation counting method
Summary of the method: (§1)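 Eurofins radiometric kinase assay run at ATP equal to Km for each kinase. 9-point dose–response in duplicate gives the IC50.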

[3] = Effective permeability in PBS at 7.4 incubated for 5 hrs by PAMPA analysis; type: ADME; conditions: pH 7.4, 5 h
Summary of the method: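 PAMPA: DMSO stocks were diluted in PBS pH 7.4 and placed in the donor compartment, with PBS pH 7.4 in the acceptor, for 5 h. Both compartments were quantified by CLND against a calibration curve, with background nitrogen correction. Effective permeability was calculated from donor and acceptor concentrations using measured rather than assumed solubility.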

[4] = target: T2, Macrophage colony-stimulating factor 1 receptor; assay: Inhibition of NanoLuc-fused CSF1R (unknown origin) expressed in HEK293 cells incubated for 2 hrs by NanoBRET assay; type: cell-based
[5] = target: T3, Non-receptor tyrosine-protein kinase TYK2 (Homo sapiens, UniProt P29597); assay: Inhibition of NanoLuc-fused TYK2 (unknown origin) expressed in HEK293 cells incubated for 2 hrs by NanoBRET assay; type: cell-based
Summary of the method: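 Cellular NanoBRET target-engagement assays were run by Carna Biosciences to the manufacturer's protocol. Dose–response was in singlicate, with compounds tested at concentrations up to 10 μM.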

[6] = target: T4, Serine/threonine-protein kinase TBK1 (Homo sapiens, UniProt Q9UHD2); assay: Displacement of tracer K5 from NLuc fused TBK1 (unknown origin) expressed in HEK293 cells by NanoBRET assay; type: cell-based
T4 sequence (Q9UHD2 whole entry): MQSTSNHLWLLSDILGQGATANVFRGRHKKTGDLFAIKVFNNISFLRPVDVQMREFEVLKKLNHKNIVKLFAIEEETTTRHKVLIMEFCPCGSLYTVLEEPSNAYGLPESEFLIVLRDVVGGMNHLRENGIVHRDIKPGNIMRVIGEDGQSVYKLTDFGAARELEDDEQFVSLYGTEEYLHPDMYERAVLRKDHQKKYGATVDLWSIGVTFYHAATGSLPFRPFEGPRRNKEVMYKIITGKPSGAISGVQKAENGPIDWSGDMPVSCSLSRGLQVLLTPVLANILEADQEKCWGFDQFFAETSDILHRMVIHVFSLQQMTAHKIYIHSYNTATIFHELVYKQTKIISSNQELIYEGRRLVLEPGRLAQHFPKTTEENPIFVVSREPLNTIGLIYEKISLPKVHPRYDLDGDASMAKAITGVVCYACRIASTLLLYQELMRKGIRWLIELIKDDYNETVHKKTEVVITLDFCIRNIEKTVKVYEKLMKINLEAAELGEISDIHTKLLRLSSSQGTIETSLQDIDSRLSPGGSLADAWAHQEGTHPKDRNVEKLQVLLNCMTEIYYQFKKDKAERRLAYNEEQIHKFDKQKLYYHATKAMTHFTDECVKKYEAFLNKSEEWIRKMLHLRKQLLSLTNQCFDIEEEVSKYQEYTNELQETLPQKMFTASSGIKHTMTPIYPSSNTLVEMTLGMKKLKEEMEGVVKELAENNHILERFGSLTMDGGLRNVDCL
Summary of the method: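 HEK293 cells grown in DMEM with 10% FBS at 37 °C, 5% CO2. NanoBRET assay run in dose–response per manufacturer's protocol with tracer K-5 at 0.5 μM. SEM calculated for assays run more than once.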

[7] = target: T5, Serine/threonine-protein kinase 17A (Homo sapiens, UniProt Q9UEE5); assay: Displacement of tracer K9 from NLuc fused DRAK1 (unknown origin) expressed in HEK293 cells by NanoBRET assay; type: cell-based
T5 sequence (Q9UEE5 whole entry): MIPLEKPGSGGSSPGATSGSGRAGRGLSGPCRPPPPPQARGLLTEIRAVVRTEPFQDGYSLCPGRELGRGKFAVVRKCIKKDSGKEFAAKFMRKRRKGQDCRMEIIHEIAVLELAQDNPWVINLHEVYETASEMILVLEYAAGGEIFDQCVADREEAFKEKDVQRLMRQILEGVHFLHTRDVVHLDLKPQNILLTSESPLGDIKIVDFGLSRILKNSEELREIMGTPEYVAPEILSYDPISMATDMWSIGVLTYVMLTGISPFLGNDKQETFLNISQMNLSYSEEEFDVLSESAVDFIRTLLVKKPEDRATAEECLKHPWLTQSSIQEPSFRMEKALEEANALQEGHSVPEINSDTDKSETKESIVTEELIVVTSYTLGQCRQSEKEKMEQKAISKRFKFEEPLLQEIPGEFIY

[8] = Kinetic solubility of compound in PBS at pH 7.4 incubated for 24 hrs by chemiluminscent nitrogen detection method; type: physicochemical; conditions: buffer, pH 7.4, 24 h
Summary of the method: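 Filtrates were quantified by total chemiluminescent nitrogen determination against a calibration curve, with correction for background nitrogen from DMSO and medium.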

[9] = target: T3, Non-receptor tyrosine-protein kinase TYK2; assay: Inhibition of human TYK2 (875 to end residues) using GGMEDIYFEFMGGKKK as substrate measured after 40 mins in presence of [gamma33P]ATP by radiometric scintillation counting method
Summary of the method: (§2)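 Eurofins radiometric enzymatic assay with ATP at Km for each kinase. IC50 was derived from a 9-point dose–response curve run in duplicate.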

[10] = target: T6, MAP/microtubule affinity-regulating kinase 4 (Homo sapiens, UniProt Q96L34); assay: Displacement of tracer K5 from NLuc fused MARK4 (unknown origin) expressed in HEK293 cells by NanoBRET assay; type: cell-based
T6 sequence (Q96L34 whole entry): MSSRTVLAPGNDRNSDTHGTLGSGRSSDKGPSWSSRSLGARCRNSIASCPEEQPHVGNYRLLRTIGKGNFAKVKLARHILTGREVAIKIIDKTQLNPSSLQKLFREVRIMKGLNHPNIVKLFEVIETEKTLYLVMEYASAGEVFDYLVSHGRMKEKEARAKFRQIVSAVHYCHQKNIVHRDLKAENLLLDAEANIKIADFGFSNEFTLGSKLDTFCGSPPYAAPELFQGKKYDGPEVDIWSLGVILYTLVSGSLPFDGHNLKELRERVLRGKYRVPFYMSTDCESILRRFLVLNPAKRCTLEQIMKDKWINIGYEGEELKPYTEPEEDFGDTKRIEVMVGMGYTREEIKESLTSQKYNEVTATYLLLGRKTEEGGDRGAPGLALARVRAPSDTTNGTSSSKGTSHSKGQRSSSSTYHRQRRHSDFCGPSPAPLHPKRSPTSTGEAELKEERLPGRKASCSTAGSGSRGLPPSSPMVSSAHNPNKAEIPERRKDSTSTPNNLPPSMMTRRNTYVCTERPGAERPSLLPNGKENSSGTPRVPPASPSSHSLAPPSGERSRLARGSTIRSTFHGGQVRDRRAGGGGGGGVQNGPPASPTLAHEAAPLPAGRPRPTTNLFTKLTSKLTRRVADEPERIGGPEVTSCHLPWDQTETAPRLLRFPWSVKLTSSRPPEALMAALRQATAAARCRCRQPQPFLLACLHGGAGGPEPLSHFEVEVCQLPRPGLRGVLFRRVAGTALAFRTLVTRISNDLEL

[11] = target: Tyrosine-protein kinase JAK2 (Homo sapiens) (UniProt O60674); assay: Inhibition of recombinant human JAK2 (808 to end residues) using KTFCGTPEYLAPEVRREPRILSEEEQEMFRDFDYIADWC as substrate at 1 uM incubated for 40 mins in presence of [gamma-33P-ATP] by radiometric scintillation assay relative to control
Summary of the method: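 Eurofins radiometric kinase assay with ATP at Km for each kinase. Compound was tested at a single 1 μM concentration in duplicate, and the result is reported as percent of control.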

[12] = target: T7, MAP/microtubule affinity-regulating kinase 4 (Homo sapiens) (UniProt Q96L34); assay: Inhibition of recombinant full length human MARK4 using KKKVSRSGLYRSPSMPENLNRPR as substrate incubated for 40 mins in presence of [gamma-33ATP] by scintillation counting based radiometry assay; summary of the method: as §2
T7 sequence (whole entry): T6 sequence (Q96L34 whole entry)

[13] = target: NUAK family SNF1-like kinase 1 (Homo sapiens) (UniProt O60285); assay: Inhibition of recombinant human ARK5 (2 to end residues) using KKKVSRSGLYRSPSMPENLNRPR as substrate incubated for 40 mins in presence of [gamma-33ATP] by scintillation counting based radiometry assay; summary of the method: as §2
[14] = target: Mitogen-activated protein kinase kinase kinase 9 (Homo sapiens) (UniProt P80192); assay: Inhibition of recombinant human MLK1 (134 to 414 residues) using casein as substrate incubated for 40 mins in presence of [gamma-33ATP by scintillation counting based radiometry assay; summary of the method: as §2
[15] = target: T1, MAP/microtubule affinity-regulating kinase 3; assay: Inhibition of recombinant full length human MARK3 using KKKVSRSGLYRSP as substrate incubated for 40 mins in presence of [gamma-33ATP] by scintillation counting based radiometry assay; summary of the method: as §2
Target sequence in this assay (P27448 whole entry, looked up, the tested form may be a part): as the sequence (P27448 whole entry, the tested form may be a part) above

[16] = target: Serine/threonine-protein kinase MARK1 (Homo sapiens) (UniProt Q9P0L2); assay: Inhibition of recombinant human MARK1 (2 to end residues) using KKKVSRSGLYRSPSMPENLNRPR as substrate incubated for 40 mins in presence of [gamma-33ATP] by scintillation counting based radiometry assay; summary of the method: as §2
[17] = target: MAP kinase-interacting serine/threonine-protein kinase 2 (Homo sapiens, UniProt Q9HBH9); assay: Inhibition of full length recombinant human MKNK2 using myelin basic protein as substrate incubated for 40 mins in presence of [gamma-33P-ATP] by radiometric scintillation assay; summary of the method: as §1
[18] = target: AP2-associated protein kinase 1 (Homo sapiens, UniProt Q2M2I8); assay: Inhibition of human AAK1 using peptide as substrate incubated for 120 mins in presence of [gamma-33ATP] by scintillation counting based radiometry assay; summary of the method: as §1
[19] = target: Serine/threonine-protein kinase 17B (Homo sapiens, UniProt O94768); assay: Inhibition of recombinant human DRAK2 using KKRPQRRYSNVF as substrate after 120 mins in presence of [gamma-33ATP] by scintillation counting based radiometry assay; summary of the method: as §2
[20] = target: T5, Serine/threonine-protein kinase 17A; assay: Inhibition of recombinant human DRAK1 using KKLNRTLSFAEPG as substrate after 40 mins in presence of [gamma-33ATP] by scintillation counting based radiometry assay; summary of the method: as §1
[21] = target: BMP-2-inducible protein kinase (Homo sapiens, UniProt Q9NSY1); assay: Residual activity of human BMP2K at 1 uM using peptide as substrate incubated for 120 mins in presence of [gamma-33P-ATP] by radiometric scintillation assay relative to control
[22] = target: Serine/threonine-protein kinase SIK2 (Homo sapiens, UniProt Q9H0K1); assay: Inhibition of recombinant human SIK2 (1 to 276 residues) using KKKVSRSGLYRSPSMPENLNRPR as substrate measured after 40 mins in presence of [gamma33P]ATP by radiometric scintillation counting method; summary of the method: as §1

T3 sequence (P29597 whole entry, the tested form may be a part): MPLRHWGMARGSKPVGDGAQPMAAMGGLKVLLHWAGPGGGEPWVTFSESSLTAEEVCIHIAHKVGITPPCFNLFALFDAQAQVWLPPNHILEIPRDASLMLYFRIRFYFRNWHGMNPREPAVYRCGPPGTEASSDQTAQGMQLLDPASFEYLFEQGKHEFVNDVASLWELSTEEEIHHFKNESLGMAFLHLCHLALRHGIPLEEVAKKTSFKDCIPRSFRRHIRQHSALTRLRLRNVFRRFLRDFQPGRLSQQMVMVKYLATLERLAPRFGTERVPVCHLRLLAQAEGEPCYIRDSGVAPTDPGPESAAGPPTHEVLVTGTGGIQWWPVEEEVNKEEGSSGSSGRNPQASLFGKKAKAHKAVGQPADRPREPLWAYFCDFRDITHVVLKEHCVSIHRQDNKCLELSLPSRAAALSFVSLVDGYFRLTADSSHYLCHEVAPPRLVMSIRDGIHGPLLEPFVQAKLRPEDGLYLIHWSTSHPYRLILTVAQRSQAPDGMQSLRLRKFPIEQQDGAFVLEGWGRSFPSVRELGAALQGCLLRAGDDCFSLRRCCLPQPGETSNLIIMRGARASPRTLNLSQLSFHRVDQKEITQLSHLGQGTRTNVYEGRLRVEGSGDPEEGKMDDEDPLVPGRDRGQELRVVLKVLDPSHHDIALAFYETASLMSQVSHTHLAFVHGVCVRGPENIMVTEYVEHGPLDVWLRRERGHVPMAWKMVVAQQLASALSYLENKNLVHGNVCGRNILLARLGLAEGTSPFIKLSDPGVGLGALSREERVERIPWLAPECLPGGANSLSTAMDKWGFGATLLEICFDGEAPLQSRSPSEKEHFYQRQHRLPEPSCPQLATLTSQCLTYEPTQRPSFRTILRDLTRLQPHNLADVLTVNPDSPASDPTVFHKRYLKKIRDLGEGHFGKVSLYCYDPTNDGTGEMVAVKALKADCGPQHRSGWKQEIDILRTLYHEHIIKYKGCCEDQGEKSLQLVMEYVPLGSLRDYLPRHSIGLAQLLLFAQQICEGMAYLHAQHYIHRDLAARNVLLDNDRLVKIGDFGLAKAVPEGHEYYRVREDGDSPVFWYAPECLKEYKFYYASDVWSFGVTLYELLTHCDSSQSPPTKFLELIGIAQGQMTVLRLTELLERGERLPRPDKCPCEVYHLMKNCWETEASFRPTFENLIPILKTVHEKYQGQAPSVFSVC
T2 sequence (P07333 whole entry): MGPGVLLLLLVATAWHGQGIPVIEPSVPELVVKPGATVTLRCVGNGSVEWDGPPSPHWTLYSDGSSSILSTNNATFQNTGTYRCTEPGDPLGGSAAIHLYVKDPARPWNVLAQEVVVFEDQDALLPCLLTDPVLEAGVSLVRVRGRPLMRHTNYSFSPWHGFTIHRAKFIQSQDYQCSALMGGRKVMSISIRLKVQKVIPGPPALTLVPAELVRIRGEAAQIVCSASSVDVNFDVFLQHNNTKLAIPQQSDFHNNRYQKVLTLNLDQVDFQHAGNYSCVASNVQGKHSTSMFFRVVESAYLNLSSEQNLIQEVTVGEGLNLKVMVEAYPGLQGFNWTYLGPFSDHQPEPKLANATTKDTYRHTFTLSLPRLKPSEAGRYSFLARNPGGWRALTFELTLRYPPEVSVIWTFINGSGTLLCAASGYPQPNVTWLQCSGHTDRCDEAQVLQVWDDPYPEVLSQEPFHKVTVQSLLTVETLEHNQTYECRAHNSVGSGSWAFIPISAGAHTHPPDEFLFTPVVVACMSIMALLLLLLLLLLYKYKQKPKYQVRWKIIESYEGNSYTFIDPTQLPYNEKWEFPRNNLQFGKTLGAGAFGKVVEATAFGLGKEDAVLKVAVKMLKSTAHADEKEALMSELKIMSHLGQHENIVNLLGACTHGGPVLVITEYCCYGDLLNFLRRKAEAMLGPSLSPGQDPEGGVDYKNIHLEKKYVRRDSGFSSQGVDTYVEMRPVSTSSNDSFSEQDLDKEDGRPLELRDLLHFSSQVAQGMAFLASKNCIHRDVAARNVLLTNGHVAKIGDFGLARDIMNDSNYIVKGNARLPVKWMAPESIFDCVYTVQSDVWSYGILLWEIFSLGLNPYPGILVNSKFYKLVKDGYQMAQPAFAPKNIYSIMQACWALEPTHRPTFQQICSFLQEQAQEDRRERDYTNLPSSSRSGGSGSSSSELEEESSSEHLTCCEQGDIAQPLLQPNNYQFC
NUAK family SNF1-like kinase 1 (Homo sapiens), sequence (O60285 whole entry, the tested form may be a part): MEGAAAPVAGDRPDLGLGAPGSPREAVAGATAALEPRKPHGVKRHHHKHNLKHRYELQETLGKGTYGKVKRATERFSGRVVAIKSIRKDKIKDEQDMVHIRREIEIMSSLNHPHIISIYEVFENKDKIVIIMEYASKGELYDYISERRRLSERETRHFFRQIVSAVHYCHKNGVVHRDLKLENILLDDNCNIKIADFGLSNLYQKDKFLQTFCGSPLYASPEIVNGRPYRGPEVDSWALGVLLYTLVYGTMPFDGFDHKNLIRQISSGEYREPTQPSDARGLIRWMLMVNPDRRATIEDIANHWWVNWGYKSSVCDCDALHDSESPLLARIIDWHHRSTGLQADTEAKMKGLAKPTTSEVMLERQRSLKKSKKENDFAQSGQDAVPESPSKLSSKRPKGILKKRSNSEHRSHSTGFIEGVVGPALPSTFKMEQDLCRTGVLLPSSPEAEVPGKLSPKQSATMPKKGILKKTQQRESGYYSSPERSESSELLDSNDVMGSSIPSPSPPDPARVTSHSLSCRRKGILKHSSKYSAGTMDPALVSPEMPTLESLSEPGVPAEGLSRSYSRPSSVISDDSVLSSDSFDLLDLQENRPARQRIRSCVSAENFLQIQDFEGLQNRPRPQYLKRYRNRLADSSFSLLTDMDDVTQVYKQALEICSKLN
MAP kinase-interacting serine/threonine-protein kinase 2, sequence (Q9HBH9 whole entry): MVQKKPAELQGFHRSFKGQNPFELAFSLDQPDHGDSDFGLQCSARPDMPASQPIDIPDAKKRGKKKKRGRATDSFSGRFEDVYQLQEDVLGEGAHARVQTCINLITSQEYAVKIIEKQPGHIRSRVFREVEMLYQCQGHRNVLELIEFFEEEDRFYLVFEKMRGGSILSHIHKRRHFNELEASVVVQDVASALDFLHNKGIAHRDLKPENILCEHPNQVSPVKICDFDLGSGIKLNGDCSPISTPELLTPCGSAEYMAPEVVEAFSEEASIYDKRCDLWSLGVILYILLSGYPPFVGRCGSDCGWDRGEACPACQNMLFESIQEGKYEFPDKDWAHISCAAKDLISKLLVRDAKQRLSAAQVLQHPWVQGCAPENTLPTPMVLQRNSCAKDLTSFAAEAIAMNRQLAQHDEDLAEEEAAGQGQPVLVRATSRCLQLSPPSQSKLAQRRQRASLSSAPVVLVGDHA
Serine/threonine-protein kinase MARK1 (Homo sapiens), sequence (Q9P0L2 whole entry, looked up): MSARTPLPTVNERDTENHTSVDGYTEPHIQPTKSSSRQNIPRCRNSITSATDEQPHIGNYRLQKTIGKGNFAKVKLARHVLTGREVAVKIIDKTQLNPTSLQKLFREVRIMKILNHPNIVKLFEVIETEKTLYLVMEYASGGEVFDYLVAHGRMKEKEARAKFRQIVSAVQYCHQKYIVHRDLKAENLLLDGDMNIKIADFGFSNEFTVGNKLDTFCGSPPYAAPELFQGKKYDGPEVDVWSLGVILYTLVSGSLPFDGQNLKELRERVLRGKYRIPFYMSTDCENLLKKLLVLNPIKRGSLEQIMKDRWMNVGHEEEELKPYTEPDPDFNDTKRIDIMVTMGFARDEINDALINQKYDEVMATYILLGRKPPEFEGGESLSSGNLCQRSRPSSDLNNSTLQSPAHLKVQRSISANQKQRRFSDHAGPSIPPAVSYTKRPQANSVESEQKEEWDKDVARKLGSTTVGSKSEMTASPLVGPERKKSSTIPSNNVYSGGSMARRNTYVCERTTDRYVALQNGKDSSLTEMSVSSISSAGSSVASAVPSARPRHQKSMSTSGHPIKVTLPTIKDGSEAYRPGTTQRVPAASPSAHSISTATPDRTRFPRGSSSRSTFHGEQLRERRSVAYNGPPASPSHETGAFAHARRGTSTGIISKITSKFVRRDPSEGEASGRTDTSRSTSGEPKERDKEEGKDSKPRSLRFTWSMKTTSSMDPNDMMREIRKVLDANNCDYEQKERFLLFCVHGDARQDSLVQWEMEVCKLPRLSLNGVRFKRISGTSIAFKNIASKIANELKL

| Compound | IC50 [1] [nM] | IC50 [6] [nM] | IC50 [7] [nM] | Kinetic solubility [8] [µM] | IC50 [9] [nM] | IC50 [10] [nM] | Peff [3] | also measured |
| --- | --- | --- | --- | --- | --- | --- | --- | --- |
| NS(=O)(=O)c1ccc(CNc2ccnc(Nc3cccc(NC(=O)N4CCCC4)c3)n2)cc1 | > 10000 | > 10000 | > 10000 | 147 | 33 | > 10000 |  | IC50 [2]: 305 nM; Peff ([3]; BLD = below limit of detection): Bld; IC50 [4]: > 10000 nM; IC50 [5]: > 10000 nM; % control [11]: 62% |
| c1cc(CN2CCOCC2)cc(Nc2ncc(C3CC3)c(NCCc3c[nH]cn3)n2)c1 | 4010 | > 10000 | 3620 |  |  | 808 | 5.61 10^-7 cm/s | inhibition [12]: Active; inhibition [13]: Active; inhibition [14]: Active; inhibition [15]: Active; inhibition [16]: Active; Kinetic_solubility [8]: 173.6 µM |
| O=C(NCCCNc1ccnc(Nc2cccc(NC(=O)N3CCCC3)c2)n1)C1CCC1 | > 10000 | > 10000 | 2310 | 169 | 720 | > 10000 | 8.24 10^-8cm/s | IC50 [17]: 769 nM; IC50 [18]: 390 nM; IC50 [19]: 161 nM; IC50 [20]: 325 nM; % control [21]: 56%; IC50 [22]: 481 nM |

— ChEMBL document CHEMBL5046221, “Identification of Pyrimidine-Based Lead Compounds for Understudied Kinases Implicated in Driving Neurodegeneration” (J Med Chem, 2022)
